Screening data deposited in PubChem by The Scripps Research Institute Molecular Screening Center.
This is a sample that favours compounds with a hit; in the whole collection about 2.8% have one here.
ARFGAP1 inh – inhibits rat ARF GTPase activating protein 1; Q62848; Arfgap1-stimulated ARF1 GTP hydrolysis, GDP FP detection; inhibition, % at 16.5 µM; 0.26% of 360,000 active;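 active = inhibition above a per-plate limit, mean inhibition of low control wells plus 3 SD, cut at about 25% in these data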;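 note: 0% = DMSO wells with enzyme and 100% = wells lacking Arfgap1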
Target sequence (Q62848 1-136 limits assumed): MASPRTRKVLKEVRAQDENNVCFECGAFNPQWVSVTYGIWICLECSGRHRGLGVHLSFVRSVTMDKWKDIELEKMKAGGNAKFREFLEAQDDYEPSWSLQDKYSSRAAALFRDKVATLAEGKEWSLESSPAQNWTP
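Assay system: purified rat His6-Arfgap1 residues 1-136 (GAP domain); Reagent: human Δ17 ARF1 bound to GTP; Dosing: 16.5 µM single point, 1.26% DMSO; Times: GTP hydrolysis reaction 2 h at 25 °C; Signal: FP, GDP Alexa 633 tracer displaced from anti-GDP antibody, 620/688 nm; Measure: % inhibition from polarization.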
PAFAH1B3 inh – blocks human PAF acetylhydrolase 1B catalytic subunit 3; 0.28% of 340,000 active; recombinant PAFAH1B3, FP-rhodamine probe, fluorescence polarization; Q15102; inhibition, % at 3.39 µM; AID 492972;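 active = inhibition above the screen-wide average of all tested compounds plus 3 SD, cut at about 25% in these data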;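 note: 0% = enzyme with DMSO only and 100% = wells lacking PAFAH1B3 protein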
Target sequence (Q15102 whole entry, looked up): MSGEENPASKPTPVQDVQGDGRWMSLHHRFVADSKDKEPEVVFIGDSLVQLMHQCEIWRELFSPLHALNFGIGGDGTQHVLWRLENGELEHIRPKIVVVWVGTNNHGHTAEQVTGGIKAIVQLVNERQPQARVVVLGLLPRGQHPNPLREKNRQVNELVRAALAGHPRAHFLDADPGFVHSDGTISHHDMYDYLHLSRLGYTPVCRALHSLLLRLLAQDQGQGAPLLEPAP
pPAFAH inh – pPAFAH (human) enzyme inhibition; Q13093; 1.5% of 330,000 active; inhibition, % at 3.39 µM; recombinant pPAFAH, FP-rhodamine probe fluorescence polarization;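 active = inhibition above the mean inhibition across the screen plus 3 SD, cut at about 25% in these data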;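 note: inhibitors block binding of the rhodamine activity-based probe so polarization drops; 0% = enzyme with DMSO and 100% = wells lacking pPAFAH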
PAFAH1B2 inh – blocks human PAF acetylhydrolase 1b catalytic subunit 2. P68402. recombinant PAFAH1B2, FP-rhodamine activity probe, fluorescence polarization. inhibition, % at 3.39 µM. 1.2% of 340,000 active;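 active = inhibition above the mean of all tested compounds plus 3 SD, cut at about 24% in these data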;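 note: 0% = enzyme with DMSO and 100% = wells lacking PAFAH1B2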
ASAP1 GAP inh – blocks human ASAP1-stimulated Arf1 GTP hydrolysis; 0.19% of 360,000 active; Q9ULH1; AID 624377; GDP FP detection; inhibition, % at 16.5 µM; in the data active = inhibition above about 25%;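 note: 0% = vehicle with enzyme and substrate and 100% = no enzyme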
Target sequence (Q9ULH1 325-724 limits assumed): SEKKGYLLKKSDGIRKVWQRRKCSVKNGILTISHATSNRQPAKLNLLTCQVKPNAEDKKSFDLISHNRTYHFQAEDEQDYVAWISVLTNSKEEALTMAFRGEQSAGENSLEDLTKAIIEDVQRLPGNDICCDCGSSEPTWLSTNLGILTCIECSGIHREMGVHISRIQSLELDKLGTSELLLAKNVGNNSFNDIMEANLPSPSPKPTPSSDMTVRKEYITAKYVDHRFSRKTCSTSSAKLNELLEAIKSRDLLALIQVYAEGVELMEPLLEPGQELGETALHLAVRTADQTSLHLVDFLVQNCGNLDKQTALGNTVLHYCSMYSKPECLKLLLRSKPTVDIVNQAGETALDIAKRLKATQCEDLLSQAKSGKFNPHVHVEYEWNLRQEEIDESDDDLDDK
PAFAH2 FP inh – PAFAH2 (human) inhibition; AID 492956; inhibition, % at 3.39 µM; recombinant PAFAH2, FP-rhodamine activity probe, fluorescence polarization; Q99487; 0.99% of 340,000 active;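 active = inhibition above the mean over all tested compounds plus 3 SD, cut at about 30% in these data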;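 note: inhibitors block probe labeling of enzyme so polarization drops; 0% = enzyme with DMSO and 100% = wells lacking PAFAH2 protein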
pPAFAH FP conf – confirmation of human plasma PAF acetylhydrolase (pPAFAH) inhibitors. shares compounds with pPAFAH inh. recombinant pPAFAH, FP-Rh probe fluorescence polarization. inhibition, % at 3.39 µM. 72% of 2,300 active;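 active = mean inhibition of the triplicate above the hit cutoff set for the earlier primary screen, cut at about 25% in these data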;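 note: 0% = enzyme with DMSO and 100% = wells lacking pPAFAH enzyme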
* marks the source's active call; other numbers are inactive results; / = no result given; ! = a repeat was not active.

SMILES | ARFGAP1 inh | PAFAH1B3 inh | pPAFAH inh | PAFAH1B2 inh | ASAP1 GAP inh | PAFAH2 FP inh | pPAFAH FP conf
O=C(c1cn(Cc2ccccc2)c2ccccc12)C1CC1 | -0.6 | 1.3 | -4.8 | 2.7 | 4.7 | -3.0 | /
CC1CCCC(NC(=O)COC(=O)Cc2ccccc2)C1C (stereo not given) | -0.5 | -2.9 | 40.1* | 5.4 | -7.9 | 25.2 | 39.5*
CCN(CC)c1ccc(/C=C2\C(=O)NC(=O)N(Cc3ccco3)C2=O)cc1 | 4.2 | -11.1 | 6.0 | -6.3 | 12.5 | 13.2 | /
CC(C)c1ccc(-n2c(O)c(/C=N/NC(=O)c3ccccc3O)c(=O)[nH]c2=S)cc1 | 4.7 | -13.1 | 46.8* | -7.9 | 7.1 | -17.9 | 45.4*
CN1OC[C@@H]2CN[C@H](c3ccc(Br)cc3)C[C@@H]21 | -4.1 | / | / | / | -7.4 | / | /
Cc1cccc(N=Cc2c(O)n(-c3ccccc3C)c(=O)[nH]c2=O)c1 | 3.9 | 6.4 | 3.6 | 0.5 | 5.9 | -4.7 | /
CN1C(=O)C(C)(C2=CCCCC2)C(=O)NC1=S (stereo not given) | -2.4 | 9.2 | / | 1.4 | -9.8 | 0.7 | /
CN(C)C1C(=O)C(C(N)=O)=C(O)C2(O)C(=O)C3=C(O)c4c(O)cccc4C(C)(O)C3CC12 (stereo not given) | / | 7.2 | 36.0* | 6.1 | / | -9.1 | -1.4
Cc1cccc(N2C(=O)NC(=O)/C(=C/c3cc4c(cc3[N+](=O)[O-])OCO4)C2=O)c1 | 8.7 | 2.2 | 42.1* | 0.8 | -1.3 | 17.2 | -1.0
COc1ccc(/C=C/C(=O)NC(=S)N2C[C@H]3C[C@H](C2)c2cccc(=O)n2C3)cc1OC | -9.6 | 6.2 | -5.5 | 0.0 | 1.2 | -2.2 | /
Nc1ccc(CCN2CCN(c3cccc(C(F)(F)F)c3)CC2)cc1 | 22.5 | 4.1 | -1.2 | 0.4 | 5.7 | -3.6 | /
COc1cc2c(cc1OC)-c1c(OC)c(OC)c(OC)c3ccnc(c13)C2=O | / | / | 38.0* | / | / | / | 19.5
C=CCn1c(O)c(C=Nc2ccc(N(CC)CC)cc2)c(=O)[nH]c1=O | 4.1 | 8.0 | 43.5* | 1.7 | 10.0 | 3.5 | -0.8
COc1ccc2c(c1)c(C(=O)C(C)N1CCCCC1)c(C)n2C (stereo not given) | -2.7 | 3.9 | -3.7 | 2.9 | -7.4 | -7.8 | /
CCN(CC)C(=O)c1ccc2c(c1)C1C(Cl)C(Sc3ccccc3[N+](=O)[O-])CC1C(C(=O)O)N2 (stereo not given) | / | 25.9* | 68.2* | 32.5* | / | 53.2* | 35.6*
Oc1cc(O)cc(/C=C/c2ccc(O)cc2O)c1 | / | 9.0 | -0.6 | 6.0 | / | 6.3 | /
Cc1ccc(S(=O)(=O)CC(=O)c2cc(C)c(OC(=O)N(C)C)c(C)c2)cc1 | 0.1 | 4.4 | 1.1 | 3.6 | 5.2 | -0.4 | /
Nc1ccccc1Cl | 8.5 | 4.7 | -2.2 | -2.0 | -4.9 | 5.2 | /
CN(C(=O)c1ccc(Cl)nc1)C1(c2ccccc2Cl)CCCCC1=O (stereo not given) | 0.2 | 3.5 | -0.5 | 2.8 | 8.6 | 1.4 | /
COc1cc(CC2(CCc3ccncc3)C(=O)NC(=O)NC2=O)cc(OC)c1OC | -6.4 | 0.9 | -3.2 | 1.1 | -3.8 | 6.4 | /
O=[N+]([O-])c1ccc(NCc2ccccc2)c2nonc12 | 0.7 | / | 46.9* | / | 6.1 | / | 41.1*
COc1ccc2c3c1OC1[C@H](O)CCC4[C@@H](C2)N(C)CC[C@]314 (stereo not given in full) | 11.0 | 4.8 | 35.1* | -0.3 | -0.7 | 1.5 | 1.6
FC(F)(F)c1ccc2c(c1)N(CCCN1CCN(CCCl)CC1)c1ccccc1S2 | -2.7 | 11.3 | 37.7* | -1.2 | -2.8 | -4.6 | 31.0*
Cn1cccc1/C=C1/C(=O)NC(=S)N(Cc2ccc(F)cc2)C1=O | 9.1 | 2.9 | 61.5* | 55.4* | 7.0 | 43.8* | 45.1*
Cc1ccccc1-n1c(O)c(C=Nc2ccc(N(C)C)cc2)c(=O)[nH]c1=O | -7.0 | 3.2 | 46.1* | 4.8 | 8.3 | 4.4 | 1.2
SMILES | ARFGAP1 inh | PAFAH1B3 inh | pPAFAH inh | PAFAH1B2 inh | ASAP1 GAP inh | PAFAH2 FP inh | pPAFAH FP conf
CCCCN1C(=O)/C(=C/c2ccc(N(C)C)cc2)C(=O)N(Cc2ccco2)C1=O | -6.8 | -31.9 | 35.7* | -13.1 | -6.1 | -24.2 | -1.1
CN(C)[C@@H]1C(=O)C(C(N)=O)=C(O)[C@@]2(O)C(=O)C3=C(O)c4c(O)cccc4[C@@](C)(O)C3[C@H](O)C12 (stereo not given in full) | -3.1 | 25.6*! | 63.7* | 30.6*! | 5.5 | 46.8*! | -3.4
O=C1NC(=O)N(Cc2ccc(F)cc2)C(=O)/C1=C\C=C\c1ccco1 | 13.3 | 8.3 | 36.0* | 29.6* | 16.5 | 25.8 | 9.0
O=C1NCN(c2ccccc2)C12CCN(C(c1cc3ccccc3o1)c1nnnn1-c1ccc3c(c1)OCCO3)CC2 (stereo not given) | 1.4 | / | / | / | 3.4 | / | /
CCC(=O)c1cn(Cc2ccccc2C#N)c2ccccc12 | -15.5 | 3.4 | 7.5 | 4.4 | 11.1 | 2.6 | /
Fc1c(F)c(F)c(N2CCNCC2)c(F)c1F | 5.4 | 5.4 | 2.2 | -2.7 | 3.1 | -2.3 | /
O=C1NC(=O)C(=Cc2cc3c(cc2[N+](=O)[O-])OCO3)C(=O)N1 | -4.8 | 10.2 | 3.0 | 8.2 | 2.7 | 8.2 | /
Cc1ccc2c(c1Cl)NC(C(=O)O)C1CC(Sc3ccccc3[N+](=O)[O-])C(Cl)C21 (stereo not given) | / | 15.2 | 49.0* | 8.2 | / | 42.9* | 42.2*
CCCCc1ncc(CN2CCCC(C(=O)c3ccc(SC)cc3)C2)[nH]1 (stereo not given) | -18.9 | 3.5 | 4.8 | 7.2 | -10.9 | 11.7 | /
CC(C)c1ccc(N2C(=O)NC(=O)/C(=C/C=C/c3ccco3)C2=O)cc1 | 12.9 | -0.8 | 42.7* | 1.0 | 2.0 | 6.5 | 6.8
O=C(N/N=C1/CN2CCC1CC2)c1cc2ccccc2cc1O | -3.2 | 16.9 | 39.6* | 7.6 | -3.7 | 10.2 | 8.6
O=C(c1ccco1)c1cn(Cc2ccccc2Cl)c2ccccc12 | -1.8 | 8.8 | 73.7* | -2.3 | 2.2 | -2.9 | 75.9*
O=[N+]([O-])c1ccc(N2CCCC2)cc1N/N=C1\CN2CCC1CC2 | -3.6 | 1.9 | 8.1 | 2.8 | -3.8 | 2.4 | /
O=C(COC(=O)Cc1ccccc1)Nc1ncc(Cl)cc1Cl | 3.6 | 4.0 | 35.2* | -2.0 | 2.2 | -0.3 | 22.9
Cc1cc(C(=O)CS(=O)(=O)c2ccccc2)cc(C)c1OC(=O)N(C)C | -8.0 | 5.7 | 37.7* | 5.7 | -18.5 | 9.1 | 3.7
N#Cc1ccccc1Cn1cc(C(=O)c2ccco2)c2ccccc21 | 1.6 | 2.2 | 72.3* | -1.6 | -17.8 | 3.4 | 76.7*
O=C(C(=O)N1CCOCC1)c1cn(Cc2ccccc2)c2ccccc12 | 2.4 | 6.2 | 1.2 | 0.0 | 0.9 | 1.7 | /
CC(C)c1ccc(-n2c(O)c(/C=N/NC(=O)c3ccncc3)c(=O)[nH]c2=O)cc1 | 7.5 | 16.9 | 8.1 | 3.2 | 11.1 | 0.2 | /
